Sampled rows, rich in hits. Any-hit rate of the full collection: about 2.9%.
S100A4 inh HTS – S100A4-myosin IIA interaction inhibition; S100A4/TAMRA-MyoIIA peptide fluorescence polarization; inhibition, % at 10.7 µM; 360,000 tested, 0.14% active; AID 652163;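 active = mean inhibition of at least 70% across replicates, with every replicate also reaching that level; inconclusive = mean inhibition reaches 70% but some replicates fall short; inactive = mean inhibition below 70%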
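System – human S100A4 monomer protein, biochemical binding assay · Buffer or medium – Calcium-containing HEPES buffer, pH 7.2 · Timing – 5 min between mix addition and reading · Also added – TAMRA-labelled myosin IIA heavy-chain peptide probe, 5 nM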
CAL PDZ FP-1 – CAL PDZ (human) peptide binding inhibition; 300,000 tested, 0.92% active; Q9HD26; inhibition, % at 24.9 µM; purified CAL PDZ, TMR-peptide fluorescence polarization, 1 h; AID 602252;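 active = mean inhibition of at least 30% with at least half of replicates also reaching 30%; inconclusive = no clear call, values can overlap the other calls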;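 note: 0% = DMSO neutral control and 100% = excess unlabeled competitor peptide PRC23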
SIRT5 block – sirtuin-5 (human) deacylase inhibition. inhibition, % at 15 µM. 330,000 tested, 1.1% active. Purified SirT5, succinyl-peptide AMC, trypsin-coupled fluorescence. AID 652115. Q9NXA8; in the data active = inhibition above about 15%; inconclusive = no clear call, values can overlap the other calls
CAL PDZ FP-2 – inhibitors of human CAL PDZ peptide binding. Q9HD26. purified CAL PDZ, TMR-peptide fluorescence polarization, 1 h. inhibition, % at 20 µM. 330,000 tested, 0.02% active. AID 504414;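 active = highest replicate inhibition of at least 40%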;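 note: plate controls were DMSO neutral control wells for no effect and unlabeled competitor peptide control wells for full effect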
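System: purified tagged CAL PDZ domain construct (CerCALP). Schedule: 1 h incubation at room temperature before polarization reading. Medium: 25 mM sodium phosphate pH 7.4, 150 mM NaCl, TCEP, IgG, Thesit. Read-out: percent inhibition from loss of millipolarization. Measured by: FP readout, S and P plane fluorescence. Probe or stimulus: fluorescent TMR peptide probe.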
DENV2 CPE rescue – inhibitors of DENV2 cytopathic effect; AID 651640; CPE inhibition, % at 9.99 µM; 350,000 tested, 1.7% active; DENV2-infected cells, cytopathic effect rescue, plate reader; in the data active = CPE inhibition above about 20%, passing the limit was not always enough; inconclusive = no clear call, values can overlap the other calls; tested in BHK-21 cells;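 note: 0% = median of neutral control wells and 100% = median of positive control wells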
ERAP1 inh – inhibitors of human ERAP1 aminopeptidase; Q9NZ08; 340,000 tested, 0.15% active; inhibition, % at 10.7 µM; recombinant ERAP1, Leu-AMC fluorescence, 60 min;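 active = mean replicate inhibition of at least 30%, or all replicates individually reaching that 30% level; inactive = mean below 30% and not every replicate reaching it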;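 note: 0% = neutral control wells and 100% = L-leucinethiol positive control wells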
Target sequence (Q9NZ08 whole entry, looked up): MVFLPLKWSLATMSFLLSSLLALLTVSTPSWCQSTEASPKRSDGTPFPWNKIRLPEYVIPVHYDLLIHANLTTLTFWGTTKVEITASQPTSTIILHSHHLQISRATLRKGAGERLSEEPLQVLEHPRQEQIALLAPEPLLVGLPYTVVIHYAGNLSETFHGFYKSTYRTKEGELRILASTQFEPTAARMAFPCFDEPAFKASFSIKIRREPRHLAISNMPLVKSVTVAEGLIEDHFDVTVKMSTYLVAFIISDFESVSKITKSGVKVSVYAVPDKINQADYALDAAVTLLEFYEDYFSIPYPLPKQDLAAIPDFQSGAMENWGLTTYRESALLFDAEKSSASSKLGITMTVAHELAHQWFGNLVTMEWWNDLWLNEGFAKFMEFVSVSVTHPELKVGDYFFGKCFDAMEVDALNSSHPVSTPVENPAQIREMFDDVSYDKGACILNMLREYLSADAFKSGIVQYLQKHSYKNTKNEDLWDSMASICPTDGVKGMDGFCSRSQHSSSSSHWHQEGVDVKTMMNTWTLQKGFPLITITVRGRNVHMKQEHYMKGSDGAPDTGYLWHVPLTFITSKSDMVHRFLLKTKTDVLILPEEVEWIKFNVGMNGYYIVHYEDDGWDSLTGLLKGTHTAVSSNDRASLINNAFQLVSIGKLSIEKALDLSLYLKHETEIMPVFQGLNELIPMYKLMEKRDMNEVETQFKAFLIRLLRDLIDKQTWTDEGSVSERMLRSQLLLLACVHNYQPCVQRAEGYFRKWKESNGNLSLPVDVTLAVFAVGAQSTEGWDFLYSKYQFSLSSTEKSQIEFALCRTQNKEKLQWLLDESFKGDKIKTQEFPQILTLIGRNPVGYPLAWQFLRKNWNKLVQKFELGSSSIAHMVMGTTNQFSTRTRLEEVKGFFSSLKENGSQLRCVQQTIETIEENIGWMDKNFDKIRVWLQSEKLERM
Numbers without * were called inactive; ? = inconclusive; nt = no result shown.

SMILES	S100A4 inh HTS	CAL PDZ FP-1	SIRT5 block	CAL PDZ FP-2	DENV2 CPE rescue	ERAP1 inh
C[C@@H]1CN([C@@H](C)CO)C(=O)Cc2cc(NC(=O)Nc3ccc4c(c3)OCO4)ccc2O[C@H]1CN(C)Cc1ccccc1	1	nt	7	nt	-6	-1
CN(C[C@H]1[C@@H](c2ccccc2)[C@H](CO)N1C(=O)C1CC1)C(=O)c1ccccn1	nt	nt	nt	nt	-7	nt
CO[C@@H]1CC[C@@H]2CCOc3ccc(C#N)cc3C(=O)N(C)C[C@@H](c3ccccc3)CC(=O)N(C)C[C@H]1O2	0	nt	-1	nt	-3	-1
COC(=O)C1=C(C)N(Cc2cccc(C(F)(F)F)c2)C(=NCC2CC2)NC1c1cccc(C(F)(F)F)c1 (stereo unspecified)	2	nt	nt	nt	-11	-2
CC(C)CC#Cc1ccc2c(c1)O[C@H](CN(C)C(=O)C1CCCCC1)[C@H](C)CN([C@H](C)CO)S2(=O)=O	2	nt	3	nt	2	-4
CC(=O)c1cccc(S(=O)(=O)NCC(C)(C)N2CCOCC2)c1	-1	0	16*	0	-3	-2
CCC(=O)N1CC2(C1)[C@H](c1ccccc1)[C@H](CO)N2C(=O)c1cccnc1	-10	nt	6	nt	24*	-2
CCOc1ccccc1N1CCN(C(=O)C2=CC=CN3CCS(=O)(=O)N=C23)CC1	1	nt	-1	0	11	56*
Cc1ccc(S(=O)(=O)N(C)C[C@H]2OCc3ccccc3-c3c(n(C)c4ccccc34)C(=O)N([C@@H](C)CO)C[C@@H]2C)cc1	-6	nt	9	nt	-5	-1
O=C(CN1CCOCC1)N/N=C/c1ccc(-c2ccc(C(=O)O)cc2)o1	-1	-2	17*	-4	0	93*
C[C@@H]1CCCCO[C@H](CN(C)S(=O)(=O)c2cccs2)[C@@H](C)CN([C@@H](C)CO)C(=O)c2cc(NS(=O)(=O)c3cccs3)ccc2O1	103*	nt	nt	nt	10	-2
CC(=O)N1[C@@H](CO)[C@H](c2ccccc2)[C@@H]1CN(CC(C)C)C(=O)c1ccccn1	5	nt	0	nt	27*	-1
CC(=O)c1ccc(NC(=S)N2CCN(C(=S)Nc3ccc(C(C)=O)cc3)C(C)C2)cc1 (stereo unspecified)	-9	-5	4	-2	0	-3
CCC(CO)NC(=O)c1ccccc1C(F)(F)F (stereo unspecified)	26	-1	23*	-1	-7	-1
CNC[C@H]1Oc2ccc(NC(=O)NC(C)C)cc2CC(=O)N([C@@H](C)CO)C[C@@H]1C	-21	nt	-5	nt	6	-1
COc1ccc(S(=O)(=O)Nc2ccc3c(c2)C(=O)N([C@@H](C)CO)C[C@@H](C)[C@@H](CN(C)S(=O)(=O)c2ccc(Cl)cc2)OCCCC[C@H](C)O3)cc1	-2	nt	21*	nt	35*	2
O=C(Cc1ccccc1)N[C@H]1C=C[C@@H](CC(=O)N2CCOCC2)O[C@H]1CO	8	nt	-6	nt	53*	-2
C[C@@H]1CN([C@@H](C)CO)C(=O)c2cc(NC(=O)C3CCCCC3)ccc2O[C@H]1CN(C)CC1CCCCC1	10	nt	0	nt	4	-1
CN1CCN(S(=O)(=O)c2cccs2)CC1	0	0	-5	nt	34*	1
COc1cccc(NC(=O)N[C@@H]2C=C[C@@H](CC(=O)NCc3ccncn3)O[C@@H]2CO)c1	90*	nt	5	nt	-4	-1
COc1ccc(COCC23N=C4SCc5ccccc5CN4[C@H](c4ccccc4O2)[C@H]3CO)cc1	-4	nt	-2	nt	-11	-1
C[C@@H]1CN([C@@H](C)CO)C(=O)c2cc(NC(=O)CCC(F)(F)F)ccc2O[C@@H]1CN(C)CC1CCCCC1	-1	nt	4	nt	22*	2
O=C(Oc1ccc(Cl)c2cccnc12)c1cccnc1	0	52*	0	nt	2	-2
COc1ccccc1-c1ccc(C2[C@H]3CNC[C@@H]2N3S(=O)(=O)c2ccccc2OC)cc1 (stereo partly specified)	6	nt	3	nt	-1	-6
CCC(=O)N1CC2(C1)[C@H](c1ccccc1)[C@@H](CO)N2Cc1cccc(Cl)c1	9	nt	-2	nt	-3	1
CCC[N+](C)(C)C(C)C(OC(C)=O)c1ccccc1 (stereo unspecified)	-1	-1	2	1	-7	41*
C[C@H](CO)N1C[C@H](C)[C@H](CN(C)C(=O)CCC(F)(F)F)OCCCC[C@H](C)Oc2ccc(NC(=O)c3ccccc3)cc2C1=O	1	nt	8	nt	21*	-9

Assay outcomes from PubChem BioAssay.
